The test system of data set [1] is FLuc reporter transcript. The experiment in a line: RT-PCR of firefly luciferase. Format: cell-based. Conditions: 1 μM cosmosiin vs 1 nM E2, 4 and 24 hr; both cell lines.
Data set [2] has as its target T1, ERβ (Homo sapiens, UniProt Q92731). The experiment in a line: Luciferase reporter assay in Hs578T-ERβLuc cells. Format: cell-based. Conditions: for luciferase induction in Hs578T-ERβLuc (in words): b31: 10 nM DPN or PPT, 24 hr, cosmosiin up to 10 μM. On the technique in general: In a reporter assay the amount or activity of a reporter protein is the signal.
The test system of data set [3] is ERα/β and ERβ/β dimers. As to the kind of experiment: BRET dimerization assays. Format: cell-based. The conditions noted are these: unpublished data. For orientation: Bioluminescence resonance energy transfer reports proximity on the nanometre scale.
Data set [4] has as its target T2, ERα (Homo sapiens, UniProt P03372).
T2 sequence (P03372 1-595): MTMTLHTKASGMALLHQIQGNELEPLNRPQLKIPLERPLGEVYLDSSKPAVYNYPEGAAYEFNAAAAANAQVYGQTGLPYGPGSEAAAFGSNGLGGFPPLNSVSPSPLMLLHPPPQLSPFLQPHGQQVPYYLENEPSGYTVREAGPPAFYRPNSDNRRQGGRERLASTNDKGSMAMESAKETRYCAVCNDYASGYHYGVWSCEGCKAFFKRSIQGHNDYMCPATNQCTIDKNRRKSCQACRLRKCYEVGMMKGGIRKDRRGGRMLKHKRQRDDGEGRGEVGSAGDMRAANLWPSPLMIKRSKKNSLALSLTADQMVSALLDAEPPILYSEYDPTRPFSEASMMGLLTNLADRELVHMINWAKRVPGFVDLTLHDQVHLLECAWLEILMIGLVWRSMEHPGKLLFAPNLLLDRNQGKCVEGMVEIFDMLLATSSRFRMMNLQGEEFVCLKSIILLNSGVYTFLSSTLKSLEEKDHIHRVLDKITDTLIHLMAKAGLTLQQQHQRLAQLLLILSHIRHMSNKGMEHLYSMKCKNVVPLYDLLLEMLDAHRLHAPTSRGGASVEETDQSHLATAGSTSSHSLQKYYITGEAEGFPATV
As to the kind of experiment: Competitive ligand binding assay. Conditions: read-out: IC50 ERα, unpublished data.

For data set [5], the target named is T1, ERβ. The experiment in a line: Competitive ligand binding assay.
Data set [6] deals with C3 (ERβ target gene). As to the kind of experiment: qPCR of ERβ target gene C3 in Hs578T-ERβ cells. The format is cell-based. Conditions: 50 ng/mL Dox 48 hr, ligand 24 hr; cosmosiin 1 μM. The method in brief:
(§1)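 Cells were hormone-depleted for 3 days in phenol red-free DMEM/F12 + 10% charcoal-stripped FBS, split into 5% stripped serum, and induced with 50 ng/mL Dox for 48 hr. They were then treated with Dox plus test compound or 0.1% DMSO vehicle for 24 hr. Total RNA was extracted and assayed by qRT-PCR: ITGA6 in Hs578T-ERα cells, C3 and JAG1 in Hs578T-ERβ cells. There were three biological replicates, with two-tailed t-tests against control.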

In data set [7] the test system is JAG1 (ERβ target gene). As to the kind of experiment: qPCR of ERβ target gene JAG1 in Hs578T-ERβ cells. Format: cell-based. The conditions noted are these: for JAG1 repression in Hs578T-ERβ cells: 50 ng/mL Dox 48 hr, ligand 24 hr; for JAG1 repression compared to E2, DPN or 1 μM liquiritigenin: 100 nM liquiritigenin, 1 μM cosmosiin. In outline:
as §1
Background: In qPCR the cycle at which signal appears reflects the starting amount.

In data set [8] the test system is ITGA6 (ERα target gene). The experiment in a line: qPCR of ERα target gene ITGA6 in Hs578T-ERα cells. Format: cell-based. The conditions noted are these: for ITGA6 expression in Hs578T-ERα cells at 1 μM: 1 μM ligand, 24 hr; for ITGA6 expression in Hs578T-ERα cells: ligand 24 hr, DPN 10 nM, liquiritigenin 100 nM. The method in brief: as §1
Data set [9] addresses T2, ERα. The experiment in a line: Luciferase reporter assay in Hs578T-ERαLuc cells. The format is cell-based. Conditions: for luciferase induction in Hs578T-ERαLuc (in words): b31: 10 nM DPN or PPT, 24 hr.
Data set [10] deals with T47D-KBLuc cells. Conditions: read-out: EC50, T47D-KBLuc cells; approximate; cited from earlier work.
Data set [11] addresses T1, ERβ. The experiment in a line: pGL4.3xERE reporter in HEK293 cells transfected with full length ERβ. The conditions noted are these: 1 nM E2, 24 hr. The format is cell-based.
The conditions of data set [12]: cited from earlier work.
The target in data set [13] is T2, ERα. The conditions noted are these: concentrations up to 2.5 μM; U2OS, HeLa or WAR5 prostate cancer cells transfected with ERα; cited from earlier work.
Data set [14] has as its target T1, ERβ. Conditions: cited from earlier work.
In data set [15] the target is T2, ERα. The conditions noted are these: cited from earlier work.
Data set [16] deals with T2, ERα. Conditions: cited from earlier work. The source holds these as a separate data set.

Consider six compounds from paper PMC3210412 (Biochemical pharmacology, 2011).

T1 sequence (Q92731 whole entry): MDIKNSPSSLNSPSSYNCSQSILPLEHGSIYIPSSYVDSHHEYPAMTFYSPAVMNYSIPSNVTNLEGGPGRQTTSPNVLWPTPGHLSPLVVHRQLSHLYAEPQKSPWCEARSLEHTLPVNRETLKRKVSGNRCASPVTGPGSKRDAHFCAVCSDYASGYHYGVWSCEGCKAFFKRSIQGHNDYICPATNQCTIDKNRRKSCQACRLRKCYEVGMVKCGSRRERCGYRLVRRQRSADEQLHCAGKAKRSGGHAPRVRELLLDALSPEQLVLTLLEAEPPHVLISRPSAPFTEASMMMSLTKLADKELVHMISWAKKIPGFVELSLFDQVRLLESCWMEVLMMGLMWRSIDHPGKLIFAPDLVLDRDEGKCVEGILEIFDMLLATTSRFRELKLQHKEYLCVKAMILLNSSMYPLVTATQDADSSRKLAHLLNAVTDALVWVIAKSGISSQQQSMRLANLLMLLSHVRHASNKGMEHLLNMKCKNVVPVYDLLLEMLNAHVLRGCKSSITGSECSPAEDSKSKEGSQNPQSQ

For `O=c1cc(-c2ccc(O)cc2)oc2cc(O[C@@H]3O[C@H](CO)[C@@H](O)[C@H](O)[C@H]3O)cc(O)c12` [Cosmosiin, apigenin 7-glucoside], the “luciferase transcript level compared to E2” value in [1] is recorded as “did not induce luciferase expression to a greater extent than E2”. For the same compound, the “luciferase induction in Hs578T-ERβLuc (in words)” value in data set [2] is recorded as “induced luciferase expression to a much greater extent than E2”. Also, the “luciferase induction with ICI 182,780 co-treatment or without Dox” value in data set [2] (data not shown) was “did not induce luciferase expression in Dox-treated cells co-treated with ICI 182,780 or cells not treated with Dox”. The “ER dimer induction (BRET)” value in data set [3] is “selectively induces ERα/β and ERβ/β dimers”. Moreover, the half-maximal inhibitory concentration (IC50) in [4] was determined as 15900 nM. In addition, the concentration for half-maximal inhibition (IC50) in [5] (read-out: IC50 ERβ, unpublished data) came to 3300 nM. Besides, in data set [5] (unpublished data), the “higher binding affinity for ERβ” value is 3 fold. Further, in data set [6], the “C3 expression in Hs578T-ERβ cells” value is listed as “induced C3 expression at 1 μM, but not to the same extent as E2”. Moreover, in data set [7], the “JAG1 repression in Hs578T-ERβ cells” value was “occurred to a similar degree” and the “JAG1 repression compared to E2, DPN or 1 μM liquiritigenin” value is recorded as “do not fully repress JAG1 expression”. Besides, the “ITGA6 expression in Hs578T-ERα cells at 1 μM” value in data set [8] is “ITGA6 expression was induced”. Moreover, the “luciferase induction in Hs578T-ERαLuc (in words)” value in data set [9] was “only slightly activated luciferase reporter expression”.
As for `N#CC(Cc1ccc(O)cc1)c1ccc(O)cc1` (stereo not shown) [DPN, diarylpropionitrile], the “C3 expression in Hs578T-ERβ cells” value in [6] is “capable of inducing C3 expression to a comparable level as E2”. For the same compound, in [7], the “JAG1 repression in Hs578T-ERβ cells” value is listed as “occurred to a similar degree”. For the same compound, the “ITGA6 expression in Hs578T-ERα cells” value in data set [8] is on record as “did not fully activate its expression”.
`C[C@]12CC[C@@H]3c4ccc(O)cc4CC[C@H]3[C@@H]1CC[C@@H]2O` [E2, 17β-estradiol]: the 50% effective concentration (EC50) in data set [10] is around 0.003 nM. In addition, in data set [6], the “C3 expression in Hs578T-ERβ cells” value is “up-regulated in Hs578T-ERβ cells”. In addition, the “JAG1 repression in Hs578T-ERβ cells” value in data set [7] is given as “occurred to a similar degree”. The “induction of luciferase, HEK293 + ERβ” value in data set [11] was 15 fold. Also, in data set [8], the “ITGA6 expression in Hs578T-ERα cells” value is “up-regulated”.
In the case of `C=Cc1cc(O)cc2nc(-c3ccc(O)c(F)c3)oc12` [ERB-041], in data set [12], the “efficacy in rheumatoid arthritis trial” value is given as “did not improve arthritis symptoms” and the “tolerability in rheumatoid arthritis trial” value is recorded as “well tolerated”.
For the compound `O=C1C[C@@H](c2ccc(O)cc2)Oc2cc(O)ccc21` [Liquiritigenin, liquiritigenin], in data set [6], the “C3 expression in Hs578T-ERβ cells” value is on record as “capable of inducing C3 expression to a comparable level as E2”. In data set [7], the “JAG1 repression in Hs578T-ERβ cells” value was “occurred to a similar degree” and the “JAG1 repression compared to E2, DPN or 1 μM liquiritigenin” value is “do not fully repress JAG1 expression”. In addition, in [8], the “ITGA6 expression in Hs578T-ERα cells at 1 μM” value is on record as “ITGA6 expression was induced” and the “ITGA6 expression in Hs578T-ERα cells” value was “did not fully activate its expression”. The “activation of ERα in transcriptional assays” value in [13] is listed as “minimal activation of ERα”.
In the case of `CCCc1c(-c2ccc(O)cc2)nn(-c2ccc(O)cc2)c1-c1ccc(O)cc1` [PPT, propyl pyrazole triol], in data set [2], the EC50 is 26 nM, the “concentrations at which reporter is activated in Hs578T-ERβLuc” value is “greater than 100 nM” and the “luciferase induction in Hs578T-ERβLuc (in words)” value is “could not induce luciferase expression to the same extent as E2”. The “induction of estrogen responsive reporter, HEC-1 cells + ERβ” value in data set [14] was “unable to induce an estrogen responsive reporter”. Also, the “higher binding affinity for ERα compared to ERβ” value in [15] is listed as 400 fold. The “C3 expression in Hs578T-ERβ cells” value in [6] is listed as “slightly induced C3 expression compared to DMSO”. The “JAG1 repression in Hs578T-ERβ cells” value in data set [7] is “had no effect on JAG1 repression”. The “ITGA6 expression in Hs578T-ERα cells” value in [8] was “up-regulated”. The “induction of estrogen responsive reporter, HELN-ERα cells” value in [16] is listed as “unable to induce an estrogen responsive reporter”. For the same compound, in data set [9], the EC50 was found to be 0.016 nM and the “luciferase induction in Hs578T-ERαLuc (in words)” value is “selectively activated luciferase expression in Hs578T-ERαLuc”. In [9] (Hs578T-ERαLuc vs Hs578T-ERβLuc), the “selectivity for ERα (EC50 comparison)” value is reported as around 1000 fold.

In general, IC50 refers to the concentration that inhibits the measured activity by half. In general, EC50 refers to the concentration that produces a half-maximal response.
